Values joined by “and” are separate entries in the source; they are usually repeats but may differ in a detail not shown here. Equal entries are not always repeated.

Chain of Endothelial PAS domain-containing protein 1 (Homo sapiens) (Q99814 whole entry, looked up, the tested form may be a part): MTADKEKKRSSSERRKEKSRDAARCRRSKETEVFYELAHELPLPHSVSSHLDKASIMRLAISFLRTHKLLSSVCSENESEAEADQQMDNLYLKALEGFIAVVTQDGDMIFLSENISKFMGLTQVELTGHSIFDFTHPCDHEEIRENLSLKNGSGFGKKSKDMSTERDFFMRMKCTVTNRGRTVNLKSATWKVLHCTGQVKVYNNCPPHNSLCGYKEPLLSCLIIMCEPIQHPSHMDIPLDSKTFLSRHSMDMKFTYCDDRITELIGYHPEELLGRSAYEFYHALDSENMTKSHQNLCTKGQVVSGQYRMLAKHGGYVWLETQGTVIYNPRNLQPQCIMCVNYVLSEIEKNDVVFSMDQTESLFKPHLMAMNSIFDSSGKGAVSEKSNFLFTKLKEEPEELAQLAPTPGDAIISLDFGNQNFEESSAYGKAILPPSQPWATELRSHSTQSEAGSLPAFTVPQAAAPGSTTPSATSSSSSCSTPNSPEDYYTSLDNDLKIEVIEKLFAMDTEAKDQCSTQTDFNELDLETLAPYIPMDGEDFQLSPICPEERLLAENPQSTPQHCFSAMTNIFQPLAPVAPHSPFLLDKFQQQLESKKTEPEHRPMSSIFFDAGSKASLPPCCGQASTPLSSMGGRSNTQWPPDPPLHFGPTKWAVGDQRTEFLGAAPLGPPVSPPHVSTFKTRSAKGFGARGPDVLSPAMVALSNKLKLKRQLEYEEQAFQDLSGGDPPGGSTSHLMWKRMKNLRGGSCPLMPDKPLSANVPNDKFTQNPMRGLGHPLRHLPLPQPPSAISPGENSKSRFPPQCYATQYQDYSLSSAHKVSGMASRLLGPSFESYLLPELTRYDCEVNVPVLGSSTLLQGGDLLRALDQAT

This assay concerns the target Endothelial PAS domain-containing protein 1 (Homo sapiens) (UniProt Q99814). Nature of the assay: HIF-1a and HIF-2a reporter inhibitors, SAR follow-up, cell-based, luminescence, MIAPaCa-2, 786-0, panel (AID 652011). Particulars: MIAPaCa-2/PANC HIF reporter, luciferase luminescence, desferoxamine, overnight, HIF2a PANC, run 1; at 99 µM (top of the series). The method in brief:
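Probe or stimulus: desferoxamine stimulus / Schedule: overnight compound incubation at 37 °C, 10 min reagent / Dosing: compounds from 10 mM and 0.3125 mM stocks, 1% DMSO final / Signal: luciferase luminescence with One-Glo reagent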
The inhibition is the drop in the measured response relative to a control, in per cent. As to `CC(C)(C)c1ccc(-c2noc(CCC(N)=O)n2)cc1`, the inhibition was 115% and 99.9%.
Regarding `CCC(C)NC(=O)CCc1nc(-c2ccc(C(C)C)cc2)no1` (stereo not given), the inhibition was 12.1%.
For the molecule `CC(C)(C)c1ccc(-c2noc(CCC(=O)Nc3cccc([N+](=O)[O-])c3)n2)cc1`, the inhibition came to 89.8%.
The same measure for `CCNC(=O)CCc1nc(-c2cccc(C)c2)no1`: -22.1%; for `CCC(C)NC(=O)CCc1nc(-c2ccc(C(C)(C)C)cc2)no1` (stereo not given): -20.2%; for `CC(C)(C)c1ccc(-c2noc(CCC(=O)NC3CC3)n2)cc1`: 53.7%.
The same measure for `CCNC(=O)CCc1nc(-c2cccc(OC)c2)no1`: 27.9%; for `CCc1ccc(-c2noc(CCC(=O)NC)n2)cc1`: 1.82%.
`CNC(=O)CCc1nc(-c2ccccc2)no1`: the inhibition was 11.4% and 50.7%.
The same measure for `CCCCc1ccc(-c2noc(CCC(=O)NC(C)CC)n2)cc1` (stereo not given): 45.6%.
Take `CCC(C)NC(=O)CCc1nc(-c2ccccc2)no1` (stereo not given): the inhibition is 63.6%.
With `CC(C)c1ccc(-c2noc(CCC(=O)NC(C)(C)C)n2)cc1`, the inhibition worked out at 57.4%.
The same measure for `CC(C)NC(=O)CCc1nc(-c2ccc(C(C)(C)C)cc2)no1`: 80.3%; for `CC(C)CNC(=O)CCc1nc(-c2ccc(C(C)(C)C)cc2)no1`: 63.8%.
The result for `CCNC(=O)CCc1nc(-c2ccccc2)no1` reads 21.2%.
For the molecule `CCOc1ccccc1NC(=O)CCc1nc(-c2ccc(C(C)(C)C)cc2)no1`, the inhibition is 117%.
The result for `CC(C)(C)c1ccc(-c2noc(CCC(=O)Nc3ccccc3)n2)cc1` reads 116%; that for `CCNC(=O)CCc1nc(-c2ccccc2Cl)no1`, 26%.
`CNC(=O)CCc1nc(-c2ccc(C)cc2)no1`: the inhibition worked out at 40.9%.
The same measure for `CCN(CC)C(=O)CCc1nc(-c2ccc(C(C)(C)C)cc2)no1`: 44.3% and 43.4%.
The result for `CCCCc1ccc(-c2noc(CCC(=O)NCC)n2)cc1` reads -29.8%.
Regarding `CCNC(=O)CCc1nc(-c2ccc(OCC)cc2)no1`, the inhibition is -27.3%.
The same measure for `CCc1ccc(-c2noc(CCC(=O)NC(C)CC)n2)cc1` (stereo not given): -89.5%; for `CN(C)C(=O)CCc1nc(-c2ccc(C(C)(C)C)cc2)no1`: -71.1% and 11.2%; for `CNC(=O)CCc1nc(-c2ccc(F)cc2)no1`: -27.1%.
`CC(C)(C)c1ccc(-c2noc(CCC(=O)NC3CCCC3)n2)cc1`: the inhibition stood at 94.6%.
As to `CNC(=O)CCc1nc(-c2ccc(Cl)cc2)no1`, the inhibition is 13.4%.
The result for `CCCCc1ccc(-c2noc(CCC(=O)NC)n2)cc1` reads -53%; that for `CC(C)(C)NC(=O)CCc1nc(-c2ccc(C(C)(C)C)cc2)no1`, 83.8%.
The result for `CC(C)(C)c1ccc(-c2noc(CCC(=O)NC3CCC3)n2)cc1` reads 108%.

The values are drawn from PubChem BioAssay AID652011 (Sanford-Burnham Center for Chemical Genomics, 2013).
